# PG9 Ab binder = binders of HIV-1 gp120 antibody PG9, primary screen, biochemical, TR-FRET | 0.43% of 360,000 active | AID 624416, 2012 | inhibition, % at 6.7 µM | TR-FRET gp120-PG9 antibody binding | HIV-1 gp120 / PG9 antibody interaction; in the data active = inhibition above about 8.5%
# Rev-erbA mod = modulators of Rev-erb alpha DNA binding, primary screen, biochemical, FITC-DNA, fluorescence polarization, uHTS | activity, % at 10 µM | 0.79% of 370,000 active | Nuclear receptor subfamily 1 group D member 1 (Homo sapiens), P20393 | Rev-erbα–FITC-DNA binding, 90 min;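 active = activity above about 14%, limit read from the data; passing the limit was not always enough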;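 also: 0% = DMSO wells with 35 nM protein and 100% = DMSO wells with 750 nM protein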
# NR2E3 ag-1 = inhibitors of NR2E3-RetCOR corepressor binding, primary screen, NR2E3 agonist project, biochemical, TR-FRET, GST-NR2E3, biotin-RetCOR; Photoreceptor-specific nuclear receptor (Homo sapiens), Q9Y5X4; 1536-well; inhibition of corepressor binding, % at 4.78 µM; 0.12% of 320,000 active; AID 2300, 2010;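 active = percent inhibition above the cutoff of mean plus 3 SD of all tested compounds, set per screening campaign, cut at about 20% in these data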;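 also: 0% = DMSO wells and 100% = biotin wells as full block of FRET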
# Target sequence (Q9Y5X4 whole entry, looked up): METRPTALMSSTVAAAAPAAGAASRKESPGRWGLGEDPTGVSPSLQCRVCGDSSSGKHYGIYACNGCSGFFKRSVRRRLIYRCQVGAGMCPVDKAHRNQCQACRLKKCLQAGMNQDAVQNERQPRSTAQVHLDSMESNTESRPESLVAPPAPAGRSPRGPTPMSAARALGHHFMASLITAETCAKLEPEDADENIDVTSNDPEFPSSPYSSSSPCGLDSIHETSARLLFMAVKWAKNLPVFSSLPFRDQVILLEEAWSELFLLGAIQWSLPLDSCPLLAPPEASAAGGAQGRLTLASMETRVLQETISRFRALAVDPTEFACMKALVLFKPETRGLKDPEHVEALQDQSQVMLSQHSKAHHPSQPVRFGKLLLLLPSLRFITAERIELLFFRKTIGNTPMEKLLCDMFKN
#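 System: GST-NR2E3 and biotin-RetCOR proteins; probe or stimulus: 7 nM biotin-RetCOR; doses: compound at 4.8 µM, single dose; schedule: Compound–protein incubation for 5 h at 4 °C; detection: time-resolved FRET; read-out: percent inhibition; controls: biotin wells as high control, 0.6% DMSO wells as low control; format: 1536-well plates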
# NR2E3 ag-2 = NR2E3 agonists in two-hybrid cells, primary screen, cell-based, luminescence, CHO-S, Gal4-NCOR/VP16-NR2E3. Photoreceptor-specific nuclear receptor (Homo sapiens), Q9Y5X4. luciferase. inhibition of corepressor binding, % at 3.98 µM. 0.35% of 360,000 active;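 active = inhibition above the mean of all tested compounds plus 3 SD, cut at about 70% in these data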;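 also: 0% = DMSO with NR2E3 transfected cells and 100% = cells lacking NR2E3 construct; higher means lower luciferase signal from less NR2E3 corepressor binding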
# Rev-erbA confirm = modulators of Rev-erb alpha DNA binding, confirmation, biochemical, FITC-DNA, fluorescence polarization, single point | shares compounds with Rev-erbA mod | 90 min | activation, % at 25 µM | 61% of 3,000 active | AID 1259319, 2017;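 active = activation at or above a set limit, or at least 3 SD above the negative control mean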;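 also: 0% = 35 nM protein with DMSO and 100% = 750 nM protein high control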
# RORg counter = modulation of RORgamma DNA binding, dose response, counter-screen for Rev-erb alpha modulator project, biochemical, fluorescence polarization, FITC-DNA | shares compounds with Rev-erbA mod | purified RORgamma protein-FITC-DNA binding | IC50, µM | 8% of 910 active;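 active = Compounds whose fitted half-maximal concentration for disrupting protein-DNA binding is below 10 micromolar; the record names Rev-erb in its text, so the target is in doubt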
# Active calls of the source: *; i = inactive; . = no result shown. In the library only some 1.4% were active in any assay of this set; here they are far more common.
SMILES,PG9 Ab binder,Rev-erbA mod,NR2E3 ag-1,NR2E3 ag-2,Rev-erbA confirm,others
O=c1cc(CN(Cc2ccccc2)Cc2ccccc2)c2ccccc2o1,-1,22*,.,-14,9,
CC1CCN(C(=O)c2ccc(N3C(=O)C4CCC(C)CC4C3=O)cc2)CC1 (centres undefined),1,3,0,-15,.,
COc1cccc(N2CC(O)=C(c3nc4ccccc4c(=O)[nH]3)C2=N)c1,.,.,3,-49,.,
CC1(C)Cc2c(c(N3CCOCC3)nc3sc4c(NN)ncnc4c23)CS1,-2,28*,1,-27,34*,RORg counter=>40
O=C(CSc1nc2ccsc2c(=O)n1Cc1ccccc1)NCc1ccco1,16*,17*,0,-15,5,
O=C1c2cccc3cccc(c23)C(=O)N1OS(=O)(=O)c1ccc(Cl)cc1,-1,22*,1,-5,13,
Cc1csc2nc(O)c(C(=O)NCc3ccc4c(c3)OCO4)c(=O)n12,-2,2,-1,-33,.,
O=S(=O)(CCSc1ccc(C(F)(F)F)cn1)c1ccccc1,0,-1,1,-24,.,
Cn1nc(C(=O)OCC(=O)c2ccc(Br)cc2)c2ccccc2c1=O,1,2,4,7,.,
CCOC(=O)c1cc2sc(C)cc2n1CC(=O)N1CCc2ccccc21,-1,22*,-2,-14,24*,
CCS(=O)(=O)n1nc(-c2ccc(OC)cc2)nc1N,1,-4,-4,5,.,
O=C1c2ccc(-c3ccc(Cl)c(C(F)(F)F)c3)cc2S(=O)(=O)c2cccc(C(=O)N3CCN(c4ccc(Cl)cn4)CC3)c21,0,1,.,-31,.,
Cc1ccc2[nH]c(=O)c(N3CCOCC3)c(-c3ccccc3)c2c1,0,28*,-2,4,0,
COc1ccc(N2CC(C(=O)Nc3nnc(C4CCCCC4)s3)CC2=O)cc1 (centres undefined),-2,5,-1,-12,.,
Nc1ccc2ccccc2c1N=Nc1ccccc1,-3,23*,.,-24,27*,
CC(C)(C)c1ccc(C2/C(=C(\O)c3ccc4c(c3)OCCO4)C(=O)C(=O)N2CCCN2CCOCC2)cc1 (centres undefined),1,-5,2,-13,.,
CN(C)c1ccc(N=Nc2ccccc2C(=O)OCC(=O)N2CCCCCC2)cc1,-2,27*,0,-95,35*,RORg counter=>40
O=C(c1cc2cc(Cl)ccc2[nH]1)N1CCc2ccccc2C1,1,60*,-5,-1,6,
COc1cc(S(=O)(=O)N2CCOCC2)ccc1NC(=O)CSc1nnc(N)s1,0,1,-1,-19,.,
CCN1CCN(c2ncc(C(=O)N3CCN(c4ccccc4OC)CC3)c3ccccc23)CC1,-1,0,.,-10,.,
CCOC(=O)N1CCN(S(=O)(=O)c2ccc(C(=O)Nc3nc4ccccc4s3)cc2)CC1,7,34*,0,-17,21*,
COc1cccc(OC)c1C(=O)NC(=S)Nc1cc(-c2nc3ccccc3[nH]2)ccc1Cl,7,26*,-1,-5,24*,
CC(C)(C)C(=O)CN1C(=O)NC(c2ccccc2)(c2ccccc2)C1=O,1,-1,0,-16,.,
O=C(Nc1cccc(C(F)(F)F)c1)c1cc2c(=O)c3ccccc3oc2nc1C(F)(F)F,0,25*,3,-31,19*,
Cc1cc(C)c(S(=O)(=O)Nc2ccc3[nH]c(=O)[nH]c3c2)c(C)c1,0,-2,0,-2,.,
O=C(O)C(C(=O)Oc1ccccc1)C(C(=O)O)C(=O)Oc1ccccc1 (centres undefined),-2,-4,4,-27,.,
Cc1occc1C(=O)N/N=C/c1c(O)ccc2ccccc12,1,25*,3,-99,25*,
N#CCC[C@H]1CC[C@]2(CCCN(c3ccccc3)C2)O1,.,-4,.,.,.,

# High-throughput results from PubChem.
